dFosB act: activators of delta FosB homodimer, primary screen, biochemical, fluorescence polarization, TAMRA-CDK5 oligo, single point; purified delta FosB; percent of positive-control signal above neutral wells; activation, % at 25 µM; 0.99% of 340,000 active;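 active = mean activation above about 17%, with every replicate also reaching it, limit read from the data, passing the limit was not always enough; inconclusive = only one of the two conditions met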
SR-BI DiI inh: inhibitors of SR-BI mediated HDL lipid uptake, primary screen, ldlA[mSR-BI] cells, fluorescence, single point | ldlA[mSR-BI] CHO cells, DiI-HDL uptake fluorescence, 3 h | inhibition, % at 12.5 µM | 0.96% of 320,000 active;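 active = mean replicate inhibition of at least 70% and a set share of replicates each scoring 70 or more; inconclusive = meets just one of the two criteria; inactive = fails both criteria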;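 note: 0% = median of neutral control wells and 100% = median of positive control wells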
PKA-R2B activ: activators of PKA-R2B holoenzyme, primary screen, biochemical, fluorescence polarization, Cy5-IP20, human; cAMP-dependent protein kinase catalytic subunit beta (Homo sapiens) + cAMP-dependent …; PKA-R2B holoenzyme dissociation; R2B truncated from residue 108, S112A mutant; 0% DMSO only, 100% 113 µM cGMP; activation, % at 11.4 µM; 0.079% of 340,000 active;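 active = activation above a cutoff set at the mean over all compounds plus 3 SD, cut at about 18% in these data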;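 note: higher means more holoenzyme dissociation and a rise in polarization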
Target sequence (P31323 whole entry, looked up, other chains not shown, the tested form may be a part): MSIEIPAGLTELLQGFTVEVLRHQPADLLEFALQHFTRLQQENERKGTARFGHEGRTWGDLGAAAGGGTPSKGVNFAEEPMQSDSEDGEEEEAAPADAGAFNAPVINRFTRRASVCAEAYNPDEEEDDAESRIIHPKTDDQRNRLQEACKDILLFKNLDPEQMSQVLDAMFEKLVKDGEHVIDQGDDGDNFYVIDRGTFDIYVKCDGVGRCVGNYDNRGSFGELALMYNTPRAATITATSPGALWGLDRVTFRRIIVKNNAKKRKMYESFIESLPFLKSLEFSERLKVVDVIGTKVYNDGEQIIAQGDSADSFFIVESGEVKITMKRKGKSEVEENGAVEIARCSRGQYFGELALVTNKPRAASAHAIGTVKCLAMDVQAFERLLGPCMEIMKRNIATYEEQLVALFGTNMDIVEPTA
SR-BI uptake up: activators of SR-BI mediated DiI-HDL uptake, primary screen, ldlA[mSR-BI] CHO cells, DiI fluorescence; AID 504775, 2011; 3 h; 100 = double the neutral-control signal; 0.096% of 320,000 active; activation, % at 12.5 µM;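 active = mean replicate activation of at least 60% and every replicate at or above 60%; inconclusive = mean or all-replicate condition met, but not both; inactive = mean below 60% and not all replicates reaching 60%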;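 note: 0% = median plate neutral-control signal and 100% = twice that signal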
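Material – SR-BI-overexpressing, LDLR-lacking CHO cells · Medium – BSA-supplemented, HEPES-buffered Ham's F12, pH 7.4 · Doses – single concentration · Times – compound with DiI-HDL co-incubation, 3 h at 37 °C · Measured by – bottom-read fluorescence, 550/595 nm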
CDK5 p35 inh: inhibitors of human CDK5/p35 kinase, primary screen, biochemical, single concentration; Recombinant CDK5/p35, ADP-Glo luminescence, 60 min; inhibition, % at 10 µM; 0.01% of 330,000 active;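 active = highest replicate inhibition of at least 50% and at least 75% of replicates reaching 50%; inconclusive = only one of the two criteria met; inactive = both criteria failed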;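 note: plate controls were DMSO neutral control for no effect and GW8510 at 10 µM for full effect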
PKA-R1A act: activators of PKA-R1A holoenzyme, primary screen, biochemical, fluorescence polarization, Cy5-IP20, bovine R1A, mouse PKAc | cAMP-dependent protein kinase type I-alpha regulatory subunit (Bos taurus) + … | PKA-R1A dissociation; scaled: DMSO 0%, 113 µM cGMP 100% | activation, % at 11.4 µM | 0.083% of 340,000 active;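 active = percent activation above the mean of all tested compounds plus 3 SD, cut at about 19% in these data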;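 note: higher means more PKAc released from R1A so a rise in polarization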
R2B FP artifact: fluorescence polarization artefacts, biochemical, artefact control for PKA-R2B activator project. 6% of 270 active. FP artifact counterscreen. shares compounds with PKA-R2B activ. activation, % at 11.4 µM; in the data active = activation above about 20%;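 note: Cy5 labelled IP20 peptide probe with compound but no PKA protein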
PKA-R2B act conf: activators of PKA-R2B holoenzyme, confirmation, biochemical, fluorescence polarization, human | PKA-R2B complex, activation | 9% of 270 active | AID 504797, 2011 | shares compounds with PKA-R2B activ | activation, % at 11.4 µM; in the data active = activation above about 19%
Target sequence (P31323 whole entry, looked up): as the sequence (P31323 whole entry, looked up, other chains not shown, the tested form may be a part) above
An asterisk follows results filed as active; u = inconclusive; x = not tested or not shown. Rows were chosen to be rich in hits. Some 2.1% of all compounds tested hit in one or more screens of this group.

SMILES | dFosB act | SR-BI DiI inh | PKA-R2B activ | SR-BI uptake up | CDK5 p35 inh | PKA-R1A act | R2B FP artifact | PKA-R2B act conf
O=C(COc1ccc(-c2nnco2)cc1)N1CCOCC1 | -3.6 | -16.2 | 5.8 | 16.2 | 1.2 | -1.0 | x | x
COCCn1c(-c2ccccc2)nc2oc3cc(OC)ccc3c(=O)c2c1=O | -21.6 | 59.1 | -4.1 | -59.1 | -0.3 | -6.4 | x | x
C#CCOc1ccc(Cl)cc1/C=N/O | -3.3 | -5.0 | -0.9 | 5.0 | 0.8 | 7.0 | x | x
O=C(NNc1c2ccccc2nc2ccccc12)C12CC3CC(CC(C3)C1)C2 | -4.5 | 13.6 | 10.4 | -13.6 | -3.3 | 4.7 | x | x
COc1cc(NC(=S)NC(=O)c2ccccc2C)ccc1NC(=O)c1cccs1 | -1.2 | 59.3 | -8.1 | -59.3 | -0.4 | -0.5 | x | x
COc1cc(OC)cc(C(=O)NC2CCN(CCCOc3ccccc3)CC2)c1 | -7.8 | 21.2 | 0.5 | -21.2 | 1.5 | 13.5 | x | x
Cc1ccsc1CNC12CC3CC(CC(C3)C1)C2 | 5.1 | -20.2 | 21.1* | 20.2 | -0.7 | -12.7 | 1.7 | 3.9
Cc1ccc(C(=O)Nc2ccccc2C(=O)N2CCOCC2)cc1[N+](=O)[O-] | -1.8 | -29.1 | 19.6* | 29.1 | -3.4 | 5.0 | 0.0 | 4.4
O=C(c1ccco1)N1CCN(C(=O)c2ccc(CS(=O)c3ccc(Cl)cc3)o2)CC1 (configuration not stated) | -5.2 | -7.0 | 18.8* | 7.0 | -0.2 | -4.0 | 4.7 | -1.0
CCN(CC)CC(O)CNc1ccnc2c(Cl)ccc(Cl)c12 (configuration not stated) | 3.1 | -4.2 | -9.1 | 4.2 | -1.8 | -0.8 | x | x
FC(F)(Cl)c1nnc2ccc(Sc3ccccn3)nn12 | 2.0 | -0.6 | -0.9 | 0.6 | 0.1 | -13.8 | x | x
COc1ccc(/C=C2/CSC/C(=C/c3ccc(OC)c(OC)c3)C2=O)cc1OC | 1.4 | 68.5 | -3.3 | -68.5 | 1.5 | 1.3 | x | x
COc1ccc(S(=O)(=O)NC(C)C(=O)NCc2ccc3c(c2)OCO3)cc1OC (configuration not stated) | -5.2 | -10.7 | -5.5 | 10.7 | -6.3 | 3.1 | x | x
CCOc1ccccc1NC(=O)NNC(=O)COc1cccc(C)c1C | -6.4 | -4.6 | -4.9 | 4.6 | -0.8 | 5.7 | x | x
Oc1[nH]c2ccccc2c1N=Nc1ccccn1 | -0.8 | -3.4 | -1.8 | 3.4 | -1.4 | -0.9 | x | x
O=c1[nH]nc(SCc2nnc(-c3cccc(Cl)c3)o2)n1C1CCCCC1 | -1.8 | -24.6 | 19.5* | 24.6 | -0.5 | -6.5 | 2.6 | 0.8
O=S1(=O)CCOC(CO)CN1Cc1ccc(Cl)c(Cl)c1 (configuration not stated) | -3.1 | -11.9 | 10.3 | 11.9 | 0.9 | 3.4 | -2.6 | -0.8
CC(C)Cn1c(=O)c(C(=O)NCc2ccccn2)c(O)c2ccccc21 | -19.9 | 10.9 | 20.9* | -10.9 | -0.5 | 2.5 | -1.3 | -3.7
CCN1CCN(c2ccc(S(=O)(=O)N3CCOCC3)cc2NC(=O)c2ccc(F)cc2Cl)CC1 | -9.5 | -20.3 | 19.0* | 20.3 | 1.2 | -0.9 | 1.6 | 0.5
CCOC(=O)C1CCN(C(=O)c2cc(COc3ccc(F)cc3F)on2)CC1 | -3.0 | -12.7 | 20.0* | 12.7 | 0.3 | 10.9 | 3.2 | 5.8
O=C(c1nc2ccc(Cl)cn2c1CNCCc1cnccn1)N1CCCCCCC1 | -6.9 | 23.4 | 1.8 | -23.4 | -0.6 | -1.8 | x | x
CC(=O)c1cccc(NC(=O)c2csc3c2CCCCC3)c1 | -4.7 | 50.5 | -9.1 | -50.5 | -1.8 | -6.6 | x | x
Cc1ccc(C(=O)N2CCN(c3ccc(C(F)(F)F)cn3)CC2)cc1 | -3.4 | 4.7 | 19.9* | -4.7 | 0.2 | 6.6 | -0.6 | -0.3
COc1cc(/C=N\NC(=O)c2ccc(Cn3nc([N+](=O)[O-])c(Cl)c3C)o2)ccc1O | -6.4 | 45.8 | -4.7 | -45.8 | 0.3 | -5.3 | x | x
N#Cc1cc([N+](=O)[O-])ccc1NC(=O)COC(=O)C1CCC(=O)N1 (configuration not stated) | 2.5 | -22.4 | 19.8* | 22.4 | -1.8 | -4.7 | 1.1 | 1.1
SMILES | dFosB act | SR-BI DiI inh | PKA-R2B activ | SR-BI uptake up | CDK5 p35 inh | PKA-R1A act | R2B FP artifact | PKA-R2B act conf
Cc1ccc(S(=O)(=O)N2CCN(C(=O)COC(=O)c3cccnc3Cl)CC2)c(C)c1 | -2.4 | 1.3 | 4.7 | -1.3 | -4.6 | 1.2 | x | x
COc1ccc(CCN(Cc2nc3ccccc3c(=O)[nH]2)C(=O)C2CC2)cc1 | -6.4 | -15.2 | 18.8* | 15.2 | -0.6 | 3.2 | 4.0 | 1.3
O=C1Nc2ccccc2/C1=C/c1cnc(-c2ccccc2)[nH]1 | u | 2.7 | 18.7* | -2.7 | 0.4 | -13.3 | 0.1 | 5.2
CCN(CC(=O)Nc1ccc2c(c1)OCCO2)C(=O)/C=C/c1cc(Br)ccc1OC | x | x | -10.5 | x | x | 7.3 | x | x
CN(CC(=O)Nc1ccccc1Cl)C(=O)COC(=O)Cc1ccc(F)cc1 | -6.5 | -4.0 | -6.1 | 4.0 | -1.2 | -6.8 | x | x
COC(=O)Cc1cnc(NC(=O)C2C3CCC(C3)C2C(=O)O)s1 (configuration not stated) | -4.8 | 7.6 | 18.6* | -7.6 | -0.9 | 3.7 | 2.1 | 4.3
O=C(CCS(=O)(=O)c1ccc(F)cc1)Nc1nnc(-c2ccc(F)cc2)o1 | -2.8 | -9.9 | 19.0* | 9.9 | -0.2 | -6.6 | -2.0 | 0.7
Cc1ccc(S(=O)(=O)NNC(=O)C2CC=CCC2C(=O)O)cc1 (configuration not stated) | 1.0 | -3.0 | 21.0* | 3.0 | -0.5 | 3.6 | 2.8 | 0.7
COc1ccc(/C(C)=N/NC(=O)Cn2nc([N+](=O)[O-])cc2C)cc1 | 1.5 | 2.2 | 0.1 | -2.2 | 0.7 | -7.1 | x | x
Cc1cc(C)c2c(n1)nn1c(NCCN3CCOCC3)cc(C)nc21 | -1.5 | -17.2 | 18.4* | 17.2 | 0.3 | 10.8 | 1.7 | 0.1

Screens as filed in PubChem BioAssay.
